In ChEMBL document CHEMBL5620437, “Discovery of Conformationally Constrained ALK2 Inhibitors” (J Med Chem, 2024):
Active and inactive are the calls of the source. No cut-off for these calls is given here.

Experiments:
[1] = Metabolic stability in CD-1 mouse liver microsome at 1 uM in presence of NADPH-regeneration system incubated for 60 mins by LC/MS analysis; format: ADME; conditions: liver microsomes, read-out: Stability
Method in brief: (§1)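 Compound 1 μM final (0.1% DMSO) in 0.1 M potassium phosphate pH 7.4 with male CD-1 mouse or pooled human liver microsomes at 0.5 mg/mL protein plus NADPH-regeneration mix. Sampled at 0 and 60 min at 37 °C, in duplicate. Parent remaining by LC/MS peak area.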

[2] = Metabolic stability in human liver microsome at 1 uM in presence of NADPH-regeneration system incubated for 60 mins by LC/MS analysis; format: ADME; conditions: liver microsomes, read-out: Stability; method in brief: as §1
[3] = Apparent permeability across apical to basolateral side in human Caco-2 cells incubated for 2 hrs by LC/MS analysis; format: ADME, cell-based
Method in brief: (§2)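 Caco-2 (C2BBE1) cells seeded 40,000/well on 1.0 μm PET inserts, grown 21–22 days; HBSS with 10 mM HEPES, 15 mM glucose, pH 7.4. Compound 5 μM in donor (0.1% DMSO), receiver with 1% BSA; 2 h at 37 °C shaking. Metoprolol, atenolol, Lucifer yellow, digoxin controls. LC/MS peak areas; two technical replicates; efflux ratio = Papp B-A / Papp A-B.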

[4] = Apparent permeability across basolateral to apical side in human Caco-2 cells incubated for 2 hrs by LC/MS analysis; format: ADME, cell-based; method in brief: as §2
Activin receptor type-1 [5] = molecular target: T1, Activin receptor type-1 (Homo sapiens, UniProt Q04771); test: Inhibition of ALK2 in human HEK293 cells using NanoGlo as substrate incubated for 2 hrs by NanoBRET assay; format: cell-based
T1 sequence (Q04771 whole entry): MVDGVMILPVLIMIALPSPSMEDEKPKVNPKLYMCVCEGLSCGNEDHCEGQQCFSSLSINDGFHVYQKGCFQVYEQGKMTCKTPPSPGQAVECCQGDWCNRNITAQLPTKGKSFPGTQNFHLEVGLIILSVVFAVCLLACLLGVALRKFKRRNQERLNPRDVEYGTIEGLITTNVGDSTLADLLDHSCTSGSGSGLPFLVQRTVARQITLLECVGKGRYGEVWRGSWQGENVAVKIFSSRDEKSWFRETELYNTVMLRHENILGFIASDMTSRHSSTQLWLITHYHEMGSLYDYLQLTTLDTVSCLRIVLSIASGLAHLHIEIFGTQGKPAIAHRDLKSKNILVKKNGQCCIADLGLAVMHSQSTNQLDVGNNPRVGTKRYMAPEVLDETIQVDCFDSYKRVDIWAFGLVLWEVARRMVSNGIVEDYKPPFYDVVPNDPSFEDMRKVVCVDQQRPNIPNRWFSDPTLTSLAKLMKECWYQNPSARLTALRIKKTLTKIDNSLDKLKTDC

[6] = Drug concentration in NOD-SCID mouse plasma at 25 mg/kg, po measured at 0.5 hrs by LC-MS/MS analysis; format: ADME, organism-based
Method in brief: (§3)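 Male NOD-SCID mice given 25 mg/kg orally in 5% DMSO, 47.5% PEG, 47.5% deionized water with 10% Tween80. Plasma drug levels measured at 0.5, 1, 2, 6 and 24 h; demethylated metabolites also quantified.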

[7] = Drug concentration in NOD-SCID mouse plasma at 25 mg/kg, po measured at 1 hrs by LC-MS/MS analysis; format: ADME, organism-based; method in brief: as §3
[8] = Drug concentration in NOD-SCID mouse plasma at 25 mg/kg, po measured at 2 hrs by LC-MS/MS analysis; format: ADME, organism-based; method in brief: as §3
[9] = Drug concentration in NOD-SCID mouse plasma at 25 mg/kg, po measured at 6 hrs by LC-MS/MS analysis; format: ADME, organism-based; method in brief: as §3
[10] = Drug concentration in NOD-SCID mouse plasma at 25 mg/kg, po measured at 24 hrs by LC-MS/MS analysis; format: ADME, organism-based; method in brief: as §3
Activin receptor type-1 [11] = molecular target: T1, Activin receptor type-1; test: Inhibition of N-terminal GST-his6 tagged human recombinant ALK2 (145 to 509 residues) expressed in Sf9 insect cells in presence of ATP by radiometric kinase assay
[12] = Drug concentration in NOD-SCID mouse plasma at 10 mg/kg, po measured at 2 hrs by LC-MS/MS analysis; format: ADME, organism-based
Method in brief: (§4)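 Male NOD-SCID mice dosed orally at 10 mg/kg. Plasma and brain concentrations of parent and demethylated metabolites measured at 2 and 4 h. Kp = Cbrain/Cplasma at 4 h.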

[13] = Drug concentration in NOD-SCID mouse brain at 10 mg/kg, po measured at 2 hrs by LC-MS/MS analysis; format: ADME, organism-based; conditions: read-out: Ct; method in brief: as §4
[14] = Drug concentration in NOD-SCID mouse plasma at 10 mg/kg, po measured at 4 hrs by LC-MS/MS analysis; format: ADME, organism-based; method in brief: as §4
[15] = Drug concentration in NOD-SCID mouse brain at 10 mg/kg, po measured at 4 hrs by LC-MS/MS analysis; format: ADME, organism-based; conditions: read-out: Ct; method in brief: as §4
[16] = Ratio of drug concentration in brain to plasma in NOD-SCID mouse brain at 10 mg/kg, po measured at 4 hrs by LC-MS/MS analysis; format: ADME, organism-based; conditions: read-out: BPR; method in brief: as §4
[17] = Dissociation constant, pKa of compound; format: physicochemical
[18] = molecular target: Epithelial discoidin domain-containing receptor 1 (Homo sapiens) (UniProt Q08345); test: Inhibition of human recombinant DDR1 (492 to end residues) using KKKSPGEYVNIEF as substrate at 1 uM incubated for 40 mins by scintillation based radiometric LeadHunter assay relative to control
[19] = molecular target: TRAF2 and NCK-interacting protein kinase (Homo sapiens) (UniProt Q9UKE5); test: Inhibition of human recombinant TNIK (1 to 367 residues) using RLGRDKYKTLRQI as substrate at 1 uM incubated for 40 mins by scintillation based radiometric LeadHunter assay relative to control
[20] = molecular target: Epithelial discoidin domain-containing receptor 1 (Homo sapiens) (UniProt Q08345); test: Inhibition of human recombinant DDR1 (492 to end residues) using KKKSPGEYVNIEF as substrate incubated for 40 mins by scintillation based radiometric LeadHunter assay
[21] = molecular target: Receptor-interacting serine/threonine-protein kinase 2 (Homo sapiens) (UniProt O43353); test: Inhibition of human recombinant RIPK2 (1 to 299 residues) incubated for 120 mins in presence of ATP by scintillation based radiometric LeadHunter assay
[22] = molecular target: Protein-tyrosine kinase 6 (Homo sapiens) (UniProt Q13882); test: Inhibition of full length human recombinant BRK using poly Glu as substrate incubated for 40 mins by scintillation based radiometric LeadHunter assay
[23] = system: Epidermal growth factor receptor (Homo sapiens), P00533 [L858R]; test: Inhibition of human EGFR L858R mutant (696 to end residues) using poly Glu as substrate incubated for 40 mins by scintillation based radiometric LeadHunter assay
[24] = system: Epidermal growth factor receptor (Homo sapiens), P00533 [L861Q]; test: Inhibition of human EGFR L861Q mutant (696 to end residues) using poly Glu as substrate incubated for 40 mins by scintillation based radiometric LeadHunter assay
[25] = molecular target: TRAF2 and NCK-interacting protein kinase (Homo sapiens) (UniProt Q9UKE5); test: Inhibition of human recombinant TNIK (1 to 367 residues) using RLGRDKYKTLRQI as substrate incubated for 40 mins by scintillation based radiometric LeadHunter assay
[26] = molecular target: Tyrosine-protein kinase Lyn (Homo sapiens) (UniProt P07948); test: Inhibition of full length human recombinant LYN (1 to 367 residues) using poly Glu as substrate incubated for 40 mins by scintillation based radiometric LeadHunter assay
Sequence of Tyrosine-protein kinase Lyn (Homo sapiens) (P07948 2-512 limits assumed): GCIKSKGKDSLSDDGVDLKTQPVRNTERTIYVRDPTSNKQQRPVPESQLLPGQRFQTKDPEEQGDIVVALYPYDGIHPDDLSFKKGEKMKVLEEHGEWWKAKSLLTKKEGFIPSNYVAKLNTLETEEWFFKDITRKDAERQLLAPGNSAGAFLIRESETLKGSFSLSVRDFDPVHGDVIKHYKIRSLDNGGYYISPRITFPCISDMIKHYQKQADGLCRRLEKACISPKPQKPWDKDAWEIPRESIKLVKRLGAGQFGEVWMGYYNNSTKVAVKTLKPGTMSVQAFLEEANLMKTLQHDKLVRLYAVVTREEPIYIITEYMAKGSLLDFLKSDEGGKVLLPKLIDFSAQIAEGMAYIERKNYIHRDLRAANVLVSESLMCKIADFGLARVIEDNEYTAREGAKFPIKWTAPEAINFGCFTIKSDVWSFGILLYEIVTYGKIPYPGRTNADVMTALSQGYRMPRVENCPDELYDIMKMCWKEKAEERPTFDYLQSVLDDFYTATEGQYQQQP

Sequence of Epithelial discoidin domain-containing receptor 1 (Homo sapiens) (Q08345 whole entry, the tested form may be a part): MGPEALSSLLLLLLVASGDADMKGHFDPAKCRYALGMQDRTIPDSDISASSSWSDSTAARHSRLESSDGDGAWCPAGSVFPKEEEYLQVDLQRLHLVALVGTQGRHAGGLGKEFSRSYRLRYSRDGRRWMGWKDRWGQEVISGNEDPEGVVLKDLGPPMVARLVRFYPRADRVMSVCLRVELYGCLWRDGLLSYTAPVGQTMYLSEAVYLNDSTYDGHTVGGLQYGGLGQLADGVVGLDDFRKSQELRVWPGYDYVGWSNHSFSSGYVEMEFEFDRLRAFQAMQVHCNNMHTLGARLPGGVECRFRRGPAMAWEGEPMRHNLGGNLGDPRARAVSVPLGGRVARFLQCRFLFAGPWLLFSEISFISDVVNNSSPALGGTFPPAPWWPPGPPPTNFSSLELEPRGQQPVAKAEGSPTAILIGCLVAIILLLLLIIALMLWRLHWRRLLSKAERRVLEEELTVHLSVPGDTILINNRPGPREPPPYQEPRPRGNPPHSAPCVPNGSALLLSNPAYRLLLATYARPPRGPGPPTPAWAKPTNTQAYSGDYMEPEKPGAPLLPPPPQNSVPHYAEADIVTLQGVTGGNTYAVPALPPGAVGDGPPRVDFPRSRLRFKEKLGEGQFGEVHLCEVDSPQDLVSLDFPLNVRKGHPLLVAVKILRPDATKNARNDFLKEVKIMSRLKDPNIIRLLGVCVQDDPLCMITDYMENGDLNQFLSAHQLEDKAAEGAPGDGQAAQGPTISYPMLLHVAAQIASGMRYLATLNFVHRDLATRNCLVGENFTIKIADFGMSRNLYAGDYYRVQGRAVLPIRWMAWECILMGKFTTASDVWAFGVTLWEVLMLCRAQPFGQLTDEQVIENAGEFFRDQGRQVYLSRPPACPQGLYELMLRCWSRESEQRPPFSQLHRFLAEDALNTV
Sequence of TRAF2 and NCK-interacting protein kinase (Homo sapiens) (Q9UKE5 whole entry, looked up, the tested form may be a part): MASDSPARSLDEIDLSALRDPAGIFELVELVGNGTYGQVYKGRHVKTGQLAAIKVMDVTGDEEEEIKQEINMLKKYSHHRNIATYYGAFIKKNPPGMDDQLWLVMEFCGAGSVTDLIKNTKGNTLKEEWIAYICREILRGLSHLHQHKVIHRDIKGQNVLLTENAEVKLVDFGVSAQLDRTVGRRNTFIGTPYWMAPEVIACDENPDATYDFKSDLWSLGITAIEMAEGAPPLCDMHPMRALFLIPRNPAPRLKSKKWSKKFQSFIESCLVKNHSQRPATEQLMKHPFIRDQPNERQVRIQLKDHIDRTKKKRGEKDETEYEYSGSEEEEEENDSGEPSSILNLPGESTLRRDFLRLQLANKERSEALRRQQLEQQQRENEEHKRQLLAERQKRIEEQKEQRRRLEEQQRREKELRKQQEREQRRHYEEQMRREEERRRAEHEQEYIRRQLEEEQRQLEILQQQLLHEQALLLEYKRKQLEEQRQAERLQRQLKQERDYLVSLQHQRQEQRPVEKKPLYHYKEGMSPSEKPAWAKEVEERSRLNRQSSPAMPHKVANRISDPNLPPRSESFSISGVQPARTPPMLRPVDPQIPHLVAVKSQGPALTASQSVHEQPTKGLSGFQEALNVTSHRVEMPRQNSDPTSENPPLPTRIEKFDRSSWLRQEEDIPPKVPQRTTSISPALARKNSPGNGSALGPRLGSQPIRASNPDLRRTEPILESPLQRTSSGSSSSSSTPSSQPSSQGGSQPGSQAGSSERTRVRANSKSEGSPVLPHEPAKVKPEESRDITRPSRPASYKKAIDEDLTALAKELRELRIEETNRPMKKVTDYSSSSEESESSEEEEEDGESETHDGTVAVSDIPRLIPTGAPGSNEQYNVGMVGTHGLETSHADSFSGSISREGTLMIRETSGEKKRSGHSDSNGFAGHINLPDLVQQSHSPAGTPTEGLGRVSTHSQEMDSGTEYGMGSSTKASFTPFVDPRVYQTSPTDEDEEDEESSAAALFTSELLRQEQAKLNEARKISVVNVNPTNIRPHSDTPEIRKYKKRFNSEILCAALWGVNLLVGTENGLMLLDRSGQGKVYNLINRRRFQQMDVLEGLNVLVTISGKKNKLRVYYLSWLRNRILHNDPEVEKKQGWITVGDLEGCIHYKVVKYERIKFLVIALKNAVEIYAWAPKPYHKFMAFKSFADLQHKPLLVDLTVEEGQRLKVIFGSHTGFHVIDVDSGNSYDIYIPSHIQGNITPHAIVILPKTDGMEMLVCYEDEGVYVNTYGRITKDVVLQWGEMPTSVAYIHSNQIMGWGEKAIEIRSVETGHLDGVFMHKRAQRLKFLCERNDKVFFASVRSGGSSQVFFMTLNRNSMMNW
Sequence of Epidermal growth factor receptor (Homo sapiens), P00533 [L858R] (P00533 whole entry L858R): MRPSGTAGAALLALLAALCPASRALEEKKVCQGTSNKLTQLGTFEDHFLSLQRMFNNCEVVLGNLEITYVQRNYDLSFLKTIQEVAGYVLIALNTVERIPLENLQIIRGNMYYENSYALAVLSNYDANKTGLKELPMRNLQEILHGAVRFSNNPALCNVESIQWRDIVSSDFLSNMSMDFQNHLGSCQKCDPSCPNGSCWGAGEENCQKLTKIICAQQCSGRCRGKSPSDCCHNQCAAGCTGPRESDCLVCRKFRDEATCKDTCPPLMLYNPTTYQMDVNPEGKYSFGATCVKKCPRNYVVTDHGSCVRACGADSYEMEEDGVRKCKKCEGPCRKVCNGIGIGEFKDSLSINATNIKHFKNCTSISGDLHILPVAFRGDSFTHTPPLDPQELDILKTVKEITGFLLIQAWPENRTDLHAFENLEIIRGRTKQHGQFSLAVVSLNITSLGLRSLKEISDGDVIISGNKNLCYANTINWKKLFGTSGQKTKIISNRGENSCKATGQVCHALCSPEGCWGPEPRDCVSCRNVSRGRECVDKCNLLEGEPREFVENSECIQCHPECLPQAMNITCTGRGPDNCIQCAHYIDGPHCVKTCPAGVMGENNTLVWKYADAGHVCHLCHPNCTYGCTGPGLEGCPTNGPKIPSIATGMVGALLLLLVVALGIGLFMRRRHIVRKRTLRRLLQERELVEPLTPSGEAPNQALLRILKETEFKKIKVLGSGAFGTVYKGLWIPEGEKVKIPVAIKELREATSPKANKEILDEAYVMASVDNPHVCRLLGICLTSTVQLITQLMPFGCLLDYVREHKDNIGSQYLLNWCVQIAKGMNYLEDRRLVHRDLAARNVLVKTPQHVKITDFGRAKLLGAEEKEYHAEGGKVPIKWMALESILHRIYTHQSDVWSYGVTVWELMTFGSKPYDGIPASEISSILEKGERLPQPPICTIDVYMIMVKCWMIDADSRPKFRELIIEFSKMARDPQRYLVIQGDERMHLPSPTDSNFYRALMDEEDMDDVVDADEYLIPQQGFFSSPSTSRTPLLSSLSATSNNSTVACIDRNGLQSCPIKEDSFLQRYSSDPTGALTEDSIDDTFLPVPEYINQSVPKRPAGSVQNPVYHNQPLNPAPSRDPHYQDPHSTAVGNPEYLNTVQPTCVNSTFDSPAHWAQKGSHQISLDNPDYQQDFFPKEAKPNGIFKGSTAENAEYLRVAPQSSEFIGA
Sequence of Protein-tyrosine kinase 6 (Homo sapiens) (Q13882 whole entry, looked up): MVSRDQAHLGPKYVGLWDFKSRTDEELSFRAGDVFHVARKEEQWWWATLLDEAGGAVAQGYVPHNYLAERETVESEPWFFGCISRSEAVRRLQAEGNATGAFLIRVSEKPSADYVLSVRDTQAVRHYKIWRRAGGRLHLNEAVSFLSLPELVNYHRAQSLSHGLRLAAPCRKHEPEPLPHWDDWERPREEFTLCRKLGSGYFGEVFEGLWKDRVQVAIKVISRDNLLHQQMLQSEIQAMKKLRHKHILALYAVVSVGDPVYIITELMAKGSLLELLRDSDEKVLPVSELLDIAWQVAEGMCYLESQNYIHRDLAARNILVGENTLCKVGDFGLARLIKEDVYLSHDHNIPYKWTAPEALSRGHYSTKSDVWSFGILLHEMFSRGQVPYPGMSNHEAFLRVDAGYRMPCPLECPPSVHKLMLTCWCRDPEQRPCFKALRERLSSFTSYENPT
Sequence of Receptor-interacting serine/threonine-protein kinase 2 (Homo sapiens) (O43353 whole entry, the tested form may be a part): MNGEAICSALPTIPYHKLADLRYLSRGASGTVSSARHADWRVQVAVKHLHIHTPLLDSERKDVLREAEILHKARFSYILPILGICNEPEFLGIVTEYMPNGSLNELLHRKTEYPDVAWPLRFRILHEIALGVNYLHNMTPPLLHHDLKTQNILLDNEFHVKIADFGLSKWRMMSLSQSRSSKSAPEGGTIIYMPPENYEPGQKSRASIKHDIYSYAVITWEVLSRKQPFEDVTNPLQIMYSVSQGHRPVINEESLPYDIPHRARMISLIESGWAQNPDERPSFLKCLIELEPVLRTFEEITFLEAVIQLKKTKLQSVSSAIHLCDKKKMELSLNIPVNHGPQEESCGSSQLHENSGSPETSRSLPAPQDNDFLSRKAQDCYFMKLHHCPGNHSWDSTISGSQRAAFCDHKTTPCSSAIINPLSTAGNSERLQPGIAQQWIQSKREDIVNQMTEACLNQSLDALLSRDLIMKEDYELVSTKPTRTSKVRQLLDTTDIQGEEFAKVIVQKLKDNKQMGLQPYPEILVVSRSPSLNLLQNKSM

| remaining at 1 h, 1 µM [1] [%] | remaining at 1 h, 1 µM [2] [%] | Papp A→B at 2 h [3] [×10⁻⁶ cm/s] | Papp B→A at 2 h [4] [×10⁻⁶ cm/s] | IC50 (Activin receptor type-1 [5]) [nM] | concentration at 0.5 h [6] [nM] | concentration at 1 h [7] [nM] | concentration at 2 h [8] [nM] | concentration at 6 h [9] [nM] | concentration at 24 h [10] [nM] | IC50 (Activin receptor type-1 [11]) [nM] | concentration at 2 h [12] [nM] | concentration at 2 h [13] [nM] | concentration at 4 h [14] [nM] | concentration at 4 h [15] [nM] | Kp at 4 h [16] | pKa [17] | SMILES | also measured |
| --- | --- | --- | --- | --- | --- | --- | --- | --- | --- | --- | --- | --- | --- | --- | --- | --- | --- | --- |
| 70.9 | 66.5 | 5.3 | 11.6 | 6 | 729 | 1070 | 1120 | 1890 | 63 | 2 |  |  |  |  |  |  | COc1cc(-c2cncc3c2CCOc2cc(N4CCNCC4)ccc2-3)cc(OC)c1OC |  |
| 75.7 | 62.3 | 4.2 | 9.4 | 5 |  |  |  |  |  | 2 |  |  |  |  |  |  | COc1cc(-c2cncc3c2COCc2cc(N4CCNCC4)ccc2-3)cc(OC)c1OC |  |
| 4.3 | 29.7 | 16.5 | 13.6 | 7 |  |  |  |  |  | 3 |  |  |  |  |  |  | COc1cc(-c2cncc3c2COCc2cc(N4CCN(C)CC4)ccc2-3)cc(OC)c1OC |  |
| 0.9 | 34.8 | 8.3 | 9 | 45 |  |  |  |  |  | 13 |  |  |  |  |  |  | COc1cc(-c2cncc3c2COc2cc(N4CCN(C)CC4)ccc2-3)cc(OC)c1OC |  |
| 10.3 | 21.2 | 13.9 | 11.5 | 15 | 3650 | 5050 | 3530 | 2230 |  | 2 | 980 | 2410 | 393 | 1470 | 3.7 | 8.54 | COc1cc(-c2cncc3c2CCOc2cc(N4CCN(C)CC4)ccc2-3)cc(OC)c1OC |  |
|  |  |  |  |  | 3020 | 4280 | 7490 | 13400 | 1540 |  | 5250 | 2320 | 2680 | 888 | 0.3 | 8.6 | COc1cc(-c2cncc(-c3ccc(N4CCNCC4)cc3)c2C)cc(OC)c1OC | inhibition [18]: 100%; inhibition [19]: 100% |
| 98.6 | 73.2 | 0.8 | 4.2 | 11 | 323 | 466 | 523 | 1260 | 336 | 3 |  |  |  |  |  |  | COc1cc(-c2cncc3c2CN(C)Cc2cc(N4CCNCC4)ccc2-3)cc(OC)c1OC | inhibition [20]: Active; inhibition [21]: Active; inhibition [22]: Active; inhibition [23]: Active; inhibition [24]: Active; inhibition [25]: Active; inhibition [26]: Active |
| 65 | 58.3 | 1.5 | 2.5 | 18 | 134 | 254 | 277 | 300 | 17 | 7 | 75 | 4130 | 43 | 3250 | 75.6 | 8.12 | COc1cc(-c2cncc3c2CN(C)Cc2cc(N4CCN(C)CC4)ccc2-3)cc(OC)c1OC |  |
| 9.5 | 37.4 | 4 | 2.5 | > 10000 |  |  |  |  |  | 609 |  |  |  |  |  |  | COc1cc(-c2cncc3c2oc2cc(N4CCN(C)CC4)ccc23)cc(OC)c1OC |  |
